In ChEMBL document CHEMBL1128275, “Amino-substituted 2-[2'-(dimethylamino)ethyl]-1,2-dihydro-3H- dibenz[de,h]isoquinoline-1,3-diones. Synthesis, antitumor activity, and quantitative structure--activity relationship” (J Med Chem, 1995):

Assays:
[1] = test system: L1210; assay: Antitumor activity against murine L1210 resistant cell line by using MTT assay; assay type: functional, cell-based; conditions: Mus musculus
[2] = test system: WiDr; assay: Activity against resistant cell line of WiDr human colon tumor; assay type: functional, cell-based
In short: (§1)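 WiDr colon cells, sensitive line and a subline selected for resistance to mitoxantrone; MTT assay with continuous drug exposure. Compounds as hydrochlorides, dissolved in DMSO then serially diluted in PBS pH 7.4, 10^1–10^-5 μg/mL in half-log steps, DMSO ≤0.1% final.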

[3] = test system: L1210; assay: Anti-tumor activity against murine L1210 sensitive cell line by using MTT assay; assay type: functional, cell-based; conditions: Mus musculus
[4] = Cardiotoxicity was measured by using Neonatal rat heart myocyte assay; assay type: toxicity, tissue-based
In short: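 Neonatal rat heart myocytes in culture, 1 h drug exposure; cytotoxicity taken as the concentration lowering the ATP/protein ratio to 0.5, reported as IC50.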

[5] = test system: OVCAR-3; assay: Anti-tumor activity against human OVCAR-3 ovarian cancer cell lines by using MTT assay; assay type: functional, cell-based
In short: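 Human tumor lines (A375 melanoma; OVCAR-3 ovarian carcinoma resistant to standard drugs) under continuous exposure, read by sulforhodamine B or MTT. Drugs from DMSO stocks diluted in PBS pH 7.4, 10^1–10^-5 μg/mL half-log, DMSO ≤0.1%, 37 °C, 5% CO2. MTT: 6 days then 4 h dye, A570. SRB: 8 days, TCA fixation, 0.4% SRB stain, OD 564 nm. Six wells per concentration; IC50 averaged.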

[6] = Toxicity ratio of quotient of the IC50 in myocytes divided by the average IC50 for three tumor cell lines; assay type: cell-based; conditions: myocytes and three tumor cell lines; read-out: Toxicity ratio
In short: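 Calculated ratio: myocyte IC50 (neonatal rat heart cells, 1 h exposure, ATP/protein end point) divided by the mean IC50 across A375 melanoma, OVCAR-3 ovarian and sensitive L1210 leukemia cells under continuous exposure.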

[7] = test system: WiDr; assay: Activity against sensitive cell line of WiDr human colon tumor; assay type: functional, cell-based; in short: as §1
[8] = test system: Mus musculus; assay: The percent increase in life span of compound was measured against P388 Leukemia in mice at a dose of 10 mg/kg on days 1,5 and 9; assay type: functional
In short: (§2)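 Standard NCI protocol: 10^6 freshly harvested P388 cells injected ip into 10 adult male DBA/2J mice on day 0; compound given ip on days 1, 5 and 9; control group of 10 mice given tumor cells and saline on the same days. %ILS = 100 × (treated − control lifespan)/control lifespan, using group median lifespans.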

[9] = test system: Mus musculus; assay: The percent increase in life span of compound was measured against P388 Leukemia in mice at a dose of 8 mg/kg on days 1,5 and 9; assay type: functional; in short: as §2
[10] = test system: Mus musculus; assay: The percent increase in life span of compound was measured against P388 Leukemia cells in mice at a dose of 4 mg/kg on days 1,5 and 9; assay type: functional; in short: as §2
[11] = test system: Mus musculus; assay: The percent increase in life span of compound was measured against P388 Leukemia cells in mice at a dose of 4.5 mg/kg on days 1,5 and 9; assay type: functional; in short: as §2
[12] = test system: Mus musculus; assay: The percent increase in life span of compound was measured against P388 Leukemia in mice at a dose of 15 mg/kg on days 1,5 and 9; assay type: functional; in short: as §2
[13] = test system: Mus musculus; assay: The percent increase in life span of compound was measured against P388 Leukemia cells in mice at a dose of 10 mg/kg on days 1,5 and 9; assay type: functional; in short: as §2
[14] = test system: Mus musculus; assay: The percent increase in life span of compound was measured against P388 Leukemia cells in mice at a dose of 5 mg/kg on days 1,5 and 9; assay type: functional
[15] = test system: Mus musculus; assay: The percent increase in life span of compound was measured against P388 Leukemia cells in mice at a dose of 1.6 mg/kg on days 1,5 and 9; assay type: functional; in short: as §2

Row | SMILES | IC50 [1] [nM] | IC50 [2] [nM] | IC50 [3] [nM] | Cardiotoxicity [4] [µM] | IC50 [5] [nM] | selectivity ratio [6] | IC50 [7] [nM] | ILS at 10 mg/kg [8] [%] | ILS at 8 mg/kg [9] [%] | ILS at 4 mg/kg [10] [%] | ILS at 4.5 mg/kg [11] [%] | ILS at 15 mg/kg [12] [%] | ILS at 10 mg/kg [13] [%] | ILS at 5 mg/kg [14] [%] | ILS at 1.6 mg/kg [15] [%]
1 | CN(C)CCN1C(=O)c2cccc3cc4ccc(N)cc4c(c23)C1=O | 2.7 | 18 | 2.5 | 0.943 | 20 | 34 | 5.5 | 109 | 73 | 27 | – | – | – | – | –
2 | CN(C)CCN1C(=O)c2cccc3cc4cccc([N+](=O)[O-])c4c(c23)C1=O | 50 | – | 23 | 8.647 | 226 | 80 | – | – | – | – | – | – | – | – | –
3 | CN(C)CCN1C(=O)c2cc(N)cc3cc4ccccc4c(c23)C1=O | 15 | – | 6.2 | 1.724 | 20 | 101 | – | – | – | – | – | – | – | – | –
4 | COc1cccc2c1C(=O)c1c(O)c3c(c(O)c1C2=O)C[C@@](O)(C(=O)CO)C[C@@H]3O[C@H]1C[C@H](N)[C@H](O)[C@H](C)O1 [DOXORUBICIN] | 3880 | – | 35 | 11.064 | 35 | 181 | – | – | – | – | 113 | – | – | – | –
5 | CC(=O)Nc1cccc2cc3cccc4c3c(c12)C(=O)N(CCN(C)C)C4=O | 2430 | – | 243 | > 22.5 | 2430 | > 13.2 | – | – | – | – | – | – | – | – | –
6 | CN(C)CCN1C(=O)c2cccc3cc(N)cc(c23)C1=O [AMONAFIDE] | – | – | – | 48.4 | – | 30 | – | – | – | – | – | 88 | 45 | – | –
7 | CC(=O)Nc1ccc2cc3cccc4c3c(c2c1)C(=O)N(CCN(C)C)C4=O | 219 | 50 | 49 | 7.786 | 49 | 120 | 9 | – | – | – | – | – | – | – | –
8 | CN(C)CCN1C(=O)c2cc(NC(=O)C(C)(C)C)cc3cc4ccccc4c(c23)C1=O | 15 | – | 44 | 0.662 | 33 | 9.5 | – | – | – | – | – | – | – | – | –
9 | CN(C)CCN1C(=O)c2cccc3cc4ccccc4c(c23)C1=O [AZONAFIDE] | – | 15 | – | 1.983 | – | 44 | 10 | 63 | – | – | – | 79 | – | 25 | –
10 | CN(C)CCN1C(=O)c2cccc3cc4ccc(NC(=O)C(C)(C)C)cc4c(c23)C1=O | 200 | – | 200 | 11.025 | 150 | 55 | – | – | – | – | – | – | – | – | –
11 | CN(C)CCN1C(=O)c2c(NC(=O)C(C)(C)C)ccc3cc4ccccc4c(c23)C1=O | 172 | – | 862 | > 24.63 | 493 | > 25 | – | – | – | – | – | – | – | – | –
12 | CN(C)CCN1C(=O)c2cccc3cc4cccc(N)c4c(c23)C1=O | 678 | – | 678 | 27.1 | 1760 | 24 | – | – | – | – | – | – | – | – | –
13 | CN(C)CCN1C(=O)c2cccc3cc4c(N)cccc4c(c23)C1=O | 6780 | – | 6780 | > 81.3 | 9480 | > 6.7 | – | – | – | – | – | – | – | – | –
14 | CC(=O)Nc1ccc2cc3ccccc3c3c2c1C(=O)N(CCN(C)C)C3=O | 560 | – | 608 | > 24.331 | 608 | > 33 | – | – | – | – | – | – | – | – | –
15 | CC(=O)Nc1ccc2c3c4c(cccc4cc2c1)C(=O)N(CCN(C)C)C3=O | 170 | – | 114 | 0.487 | 13 | 7.7 | – | – | – | – | – | – | – | – | –
16 | CN(C)CCN1C(=O)c2cccc3cc4c([N+](=O)[O-])cccc4c(c23)C1=O | 20 | – | 50 | 0.65 | 50 | 14 | – | – | – | – | – | – | – | – | –
17 | CN(C)CCN1C(=O)c2cccc3cc4cc(N)ccc4c(c23)C1=O | 16 | – | 2.7 | 0.813 | 14 | 39 | – | – | – | – | – | – | – | – | –
18 | CC(=O)Nc1cc2c3c(c4ccccc4cc3c1)C(=O)N(CCN(C)C)C2=O | 73 | – | 19 | 0.177 | 61 | 3.5 | – | – | – | – | – | – | – | – | –
19 | O=C1c2c(O)ccc(O)c2C(=O)c2c(NCCNCCO)ccc(NCCNCCO)c21 [MITOXANTRONE] | 39 | 1400 | 5 | 7.737 | 5.8 | 387 | 10 | – | – | – | – | – | – | – | 200
20 | CN(C)CCN1C(=O)c2c(N)ccc3cc4ccccc4c(c23)C1=O | 7.9 | – | 5.4 | 0.434 | 12 | 48 | – | – | – | – | – | – | – | – | –
21 | CN(C)CCN1C(=O)c2ccc(N)c3cc4ccccc4c(c23)C1=O | 27 | – | 5.4 | 1.486 | 68 | 20 | – | – | – | – | – | – | – | – | –
22 | CC(=O)Nc1c2ccccc2c2c3c(cccc13)C(=O)N(CCN(C)C)C2=O | 487 | – | 487 | > 24.331 | 730 | > 37 | – | – | – | – | – | – | – | – | –
